Values joined by “and” are separate entries in the source; they are usually repeats but may differ in a detail not shown here. Identical values can stand only once. “Also recorded” adds a separate entry of the source. Like-named read-outs stand apart in the source and are kept apart here.
What was measured:
[1] = molecular target: rH2R (Rattus norvegicus, UniProt P25102); experiment: [35S]GTPγS binding assay, Sf9 cell membranes; assay type: biochemical
[2] = molecular target: hH1R (Homo sapiens, UniProt P35367); experiment: biochemical; assay type: binding
[3] = molecular target: T1, hH4R (Homo sapiens, UniProt Q9H3N8); experiment: Radioligand competition binding with [3H]histamine, Sf9 cell membranes
[4] = molecular target: T2, gpH2R (Cavia porcellus, UniProt P47747); design: species or system guinea pig
Target sequence in this assay (P47747 whole entry): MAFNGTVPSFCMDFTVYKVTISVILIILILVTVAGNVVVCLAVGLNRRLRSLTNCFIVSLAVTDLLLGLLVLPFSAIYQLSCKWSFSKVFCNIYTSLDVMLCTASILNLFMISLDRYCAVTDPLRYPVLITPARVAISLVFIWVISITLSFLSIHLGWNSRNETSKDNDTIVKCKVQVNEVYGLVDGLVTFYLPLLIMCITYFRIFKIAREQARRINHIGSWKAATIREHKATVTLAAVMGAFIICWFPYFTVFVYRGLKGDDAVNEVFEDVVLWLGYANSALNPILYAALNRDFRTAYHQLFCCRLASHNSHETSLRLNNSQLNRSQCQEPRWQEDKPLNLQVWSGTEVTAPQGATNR

[5] = molecular target: T2, gpH2R; experiment: biochemical; assay type: biochemical, guinea pig
Target sequence in this assay (P47747 whole entry): as above
Target sequence in this assay (P63092 1-380 isoform P63092-2 partner): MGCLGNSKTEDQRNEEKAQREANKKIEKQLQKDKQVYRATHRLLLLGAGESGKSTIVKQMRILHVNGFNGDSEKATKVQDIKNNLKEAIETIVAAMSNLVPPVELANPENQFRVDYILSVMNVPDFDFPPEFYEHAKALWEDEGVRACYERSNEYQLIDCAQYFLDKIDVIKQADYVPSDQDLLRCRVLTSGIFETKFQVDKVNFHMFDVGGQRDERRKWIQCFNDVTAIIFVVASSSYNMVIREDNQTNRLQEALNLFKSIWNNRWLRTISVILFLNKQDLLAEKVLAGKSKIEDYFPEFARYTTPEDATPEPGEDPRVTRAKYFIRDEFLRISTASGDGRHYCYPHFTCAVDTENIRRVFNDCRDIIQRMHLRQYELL

[6] = molecular target: T3, hH2R (Homo sapiens, UniProt P25021); experiment: [35S]GTPγS binding assay, Sf9 cell membranes; assay type: biochemical
[7] = molecular target: T4, hH3R (Homo sapiens, UniProt Q9Y5N1); experiment: [35S]GTPγS binding assay, Sf9 cell membranes; assay type: biochemical
[8] = molecular target: T3, hH2R; assay type: binding; conditions: for difference in pKi (H2R) over pKi (H1,3,4R): hH2R selectivity from radioligand binding
[9] = Chemical stability in binding buffer, RP-HPLC analysis; assay type: physicochemical; conditions: binding buffer pH 7.4, 100 μM, room temperature, 12 months
In short: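 Test compounds (dimeric bisalkylguanidines) were held at 100 μM in binding buffer (12.5 mM MgCl2, 1 mM EDTA, 75 mM Tris/HCl, pH 7.4) at room temperature for 12 months.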

[10] = molecular target: T1, hH4R; experiment: [35S]GTPγS binding assay, Sf9 cell membranes; assay type: biochemical
[11] = molecular target: T4, hH3R; experiment: Radioligand competition binding with [3H]Nα-methylhistamine, Sf9 cell membranes
[12] = molecular target: gpH1R (Cavia porcellus, UniProt P31389); experiment: Histamine H1 receptor assay on isolated guinea pig ileum
[13] = hH2R pKi, [3H]tiotidine (Kd […], c = 10 nM), mean ± SEM
[14] = hH3R pKi, [3H]Nα-methylhistamine (Kd 8.6 nM, c = 3 nM), mean ± SEM

T4 sequence (Q9Y5N1 whole entry): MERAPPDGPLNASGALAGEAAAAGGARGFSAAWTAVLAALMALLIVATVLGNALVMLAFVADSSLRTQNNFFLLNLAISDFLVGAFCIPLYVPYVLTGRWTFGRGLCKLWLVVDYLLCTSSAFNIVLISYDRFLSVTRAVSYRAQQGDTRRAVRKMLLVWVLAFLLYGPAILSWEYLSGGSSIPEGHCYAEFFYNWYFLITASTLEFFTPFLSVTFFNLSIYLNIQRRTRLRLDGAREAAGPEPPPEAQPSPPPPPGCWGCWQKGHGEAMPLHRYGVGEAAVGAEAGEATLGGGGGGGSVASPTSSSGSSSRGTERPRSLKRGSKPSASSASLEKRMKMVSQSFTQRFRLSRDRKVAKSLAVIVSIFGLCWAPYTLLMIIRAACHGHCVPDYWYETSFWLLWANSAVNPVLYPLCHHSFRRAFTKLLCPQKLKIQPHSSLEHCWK
Sequence of rH2R (P25102 whole entry): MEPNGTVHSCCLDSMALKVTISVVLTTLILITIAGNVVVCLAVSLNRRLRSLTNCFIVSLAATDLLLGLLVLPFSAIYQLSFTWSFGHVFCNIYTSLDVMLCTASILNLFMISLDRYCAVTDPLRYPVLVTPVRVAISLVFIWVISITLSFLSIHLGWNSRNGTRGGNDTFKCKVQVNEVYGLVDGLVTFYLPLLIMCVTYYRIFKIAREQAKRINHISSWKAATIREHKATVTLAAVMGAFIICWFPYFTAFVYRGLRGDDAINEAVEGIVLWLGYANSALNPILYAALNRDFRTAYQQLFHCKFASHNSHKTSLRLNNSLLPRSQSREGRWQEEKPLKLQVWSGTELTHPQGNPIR
Sequence of rH2R (P63092 1-380 isoform P63092-2 partner): as the sequence (P63092 1-380 isoform P63092-2 partner) above
T1 sequence (Q9H3N8 whole entry): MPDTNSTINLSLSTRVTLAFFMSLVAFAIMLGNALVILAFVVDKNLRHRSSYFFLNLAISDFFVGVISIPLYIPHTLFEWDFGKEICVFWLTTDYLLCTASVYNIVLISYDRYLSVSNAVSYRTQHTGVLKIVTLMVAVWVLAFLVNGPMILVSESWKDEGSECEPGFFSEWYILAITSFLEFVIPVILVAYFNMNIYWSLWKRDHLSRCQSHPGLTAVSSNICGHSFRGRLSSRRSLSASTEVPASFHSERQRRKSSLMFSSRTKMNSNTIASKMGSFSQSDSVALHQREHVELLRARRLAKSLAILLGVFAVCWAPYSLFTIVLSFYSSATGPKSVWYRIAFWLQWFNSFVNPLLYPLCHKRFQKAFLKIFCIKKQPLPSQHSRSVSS
T3 sequence (P25021 whole entry): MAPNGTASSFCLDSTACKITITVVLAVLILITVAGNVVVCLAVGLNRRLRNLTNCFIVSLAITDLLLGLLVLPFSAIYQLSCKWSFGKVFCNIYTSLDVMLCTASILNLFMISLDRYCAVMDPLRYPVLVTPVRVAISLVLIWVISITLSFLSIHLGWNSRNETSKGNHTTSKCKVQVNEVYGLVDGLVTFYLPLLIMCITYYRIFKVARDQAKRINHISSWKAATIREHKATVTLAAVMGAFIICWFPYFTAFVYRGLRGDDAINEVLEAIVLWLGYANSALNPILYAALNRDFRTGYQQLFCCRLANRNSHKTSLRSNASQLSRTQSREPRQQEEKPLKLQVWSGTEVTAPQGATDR
T3 sequence (P63092 1-380 isoform P63092-2 partner): as the sequence (P63092 1-380 isoform P63092-2 partner) above
Sequence of gpH1R (P31389 whole entry): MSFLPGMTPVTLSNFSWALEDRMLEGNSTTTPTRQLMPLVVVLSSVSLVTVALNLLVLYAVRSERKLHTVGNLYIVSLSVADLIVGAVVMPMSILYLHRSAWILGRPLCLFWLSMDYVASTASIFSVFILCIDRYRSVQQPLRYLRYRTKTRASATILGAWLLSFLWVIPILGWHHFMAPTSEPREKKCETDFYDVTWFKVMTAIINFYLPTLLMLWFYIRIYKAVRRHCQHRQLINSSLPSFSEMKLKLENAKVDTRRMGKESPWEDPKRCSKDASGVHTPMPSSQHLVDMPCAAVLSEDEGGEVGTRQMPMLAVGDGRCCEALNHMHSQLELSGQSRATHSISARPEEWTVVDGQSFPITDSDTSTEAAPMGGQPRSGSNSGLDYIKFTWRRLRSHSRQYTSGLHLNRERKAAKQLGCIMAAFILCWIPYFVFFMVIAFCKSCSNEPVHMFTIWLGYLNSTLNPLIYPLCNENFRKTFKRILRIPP
Sequence of hH1R (P35367 whole entry): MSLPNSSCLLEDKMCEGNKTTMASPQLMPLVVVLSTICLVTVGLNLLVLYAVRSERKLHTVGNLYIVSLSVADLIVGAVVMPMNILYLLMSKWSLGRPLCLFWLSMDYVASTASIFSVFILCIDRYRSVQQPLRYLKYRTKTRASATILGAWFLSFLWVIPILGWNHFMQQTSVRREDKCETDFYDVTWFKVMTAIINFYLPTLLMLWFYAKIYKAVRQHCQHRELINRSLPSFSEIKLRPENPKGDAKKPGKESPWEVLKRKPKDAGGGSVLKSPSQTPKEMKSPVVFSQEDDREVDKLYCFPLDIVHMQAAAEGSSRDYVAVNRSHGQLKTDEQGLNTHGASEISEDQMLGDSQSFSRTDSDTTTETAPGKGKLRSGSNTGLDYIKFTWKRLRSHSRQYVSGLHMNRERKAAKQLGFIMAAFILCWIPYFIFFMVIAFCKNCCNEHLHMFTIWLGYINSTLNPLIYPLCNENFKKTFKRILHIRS

For `N=C(NCCCCCCCCCCCCNC(=N)NCCCc1c[nH]cn1)NCCCc1c[nH]cn1` [Compound 57, 1,1′-(Dodecane-1,12-diyl)bis{3-[3-(1H-imidazol-4-yl)propyl]guanidine}], the EC50 [1] was 24.5 nM, the “rH2R Emax” value [1] was 0.80 and 0.80 ± 0.03 and the Ki ([2]; hH1R pKi) was 355 nM. The Ki ([3]; hH4R pKi) was 20 nM, the EC50 [4] was 7.76 nM and the “gpH2R Emax” value [4] was 0.63 and 0.63 ± 0.03. For the same compound, the EC50 [5] was 29.5 nM, the “gpH2R Emax” value [5] was 0.89 ± 0.07 and the EC50 [6] was 53.7 nM. The “hH2R Emax” value [6] was 0.52 ± 0.03, the Kb [7] was 46.8 nM and the “hH3R Emax” value [7] was 0. For the same compound, the Ki [8, 13] was 38.9 nM, the chemical stability [9] was “excellent chemical stabilities; also recorded: no decomposition” and the Kb [10] was 324000 nM. The “hH4R Emax” value [10] was 0, the Ki [11, 14] was 16.2 nM and the Kb [12] was 123 nM. The “gpH1R pA2” value ([12]; guinea pig ileum, antagonism of histamine-induced contraction) was 6.91.
With `Cc1nc(N)sc1CCCNC(=N)NCCCCCCCCNC(=N)NCCCc1cnc(N)s1` [Compound 63, 1-[3-(2-Amino-4-methylthiazol-5-yl)propyl]-3-{8-[3-(3-(2-aminothiazol-5-yl)propyl)guanidino]octyl}guanidine] the EC50 [1] was 141 nM, the “rH2R Emax” value [1] was 0.87 ± 0.02 and the Ki ([2]; hH1R pKi) was over 3160 nM. For the same compound, the Ki ([3]; hH4R pKi) was 7240 nM, the EC50 [4] was 2.75 nM and the Emax [4] was 88%. For the same compound, the “gpH2R Emax” value [4] was 0.88 ± 0.03, the “potency relative to histamine” value ([4]; gpH2R, atrium) was 250 times and the EC50 [5] was 46.8 nM. For the same compound, the “gpH2R Emax” value [5] was 1.02 and 1.02 ± 0.04, the EC50 [6] was 251 nM and the “hH2R Emax” value [6] was 0.47 ± 0.03. The Kb [7] was 21400 nM, the “hH3R Emax” value [7] was 0 and the Ki [8, 13] was 123 nM. The “difference in pKi (H2R) over pKi (H1,3,4R)” value [8] was “at least 1.5 log units”, the Kb [10] was 186000 nM and the “hH4R Emax” value [10] was 0. The Ki [11, 14] was 3980 nM and the Kb [12] was 1000 nM.
In the case of `Cc1nc(N)sc1CCCNC(=N)NCCCCCCCCNC(=N)NCCCc1sc(N)nc1C` [Compound 58, 1,1′-(Octane-1,8-diyl)bis{3-[3-(2-amino-4-methylthiazol-5-yl)propyl]guanidine}], the EC50 [1] is reported as 148 nM, the “rH2R Emax” value [1] is reported as 0.70 ± 0.04 and the Ki ([2]; Ki hH1R, bound stated) is reported as over 1000 nM. For the same compound, the Ki ([2]; hH1R pKi) was over 3160 nM, the Ki ([3]; Ki hH4R, bound stated) was over 1000 nM and the “gpH2R Emax” value [4] was 0.78 ± 0.01. For the same compound, the EC50 [5] was 52.5 nM, the “gpH2R Emax” value [5] was 0.97 ± 0.06 and the EC50 [6] was 245 nM. The “hH2R Emax” value [6] was 0.33 ± 0.03, the “hH3R Emax” value [7] was 0 and the Ki ([8]; Ki hH2R, bound stated) was under 100 nM. The Ki [8, 13] was 46.8 nM, the “difference in pKi (H2R) over pKi (H1,3,4R)” value [8] was “at least 1.5 log units” and the chemical stability [9] was “excellent chemical stabilities; also recorded: no decomposition”. For the same compound, the “hH4R Emax” value [10] was 0 and the Ki ([11]; Ki hH3R, bound stated) was over 1000 nM.
